Measurements from ChEMBL document CHEMBL3525900, “Pharmacokinetics, distribution, and metabolism of [14C]sunitinib in rats, monkeys, and humans” (Drug Metab Dispos, 2012).

Legend:
Spleen [1] = experiment: Drug concentration in female albino rat spleen assessed as radioactivity per gram of tissue at 20 mg/kg administered as single dose via gastric gavage measured after 6 hrs by autoradiographic analysis; assay type: ADME, organism-based; design: dose 20 mg/kg, dosed compound name [14C]Sunitinib; settings: in vivo, po
Liver = experiment: Drug concentration in male albino rat liver assessed as radioactivity per gram of tissue at 20 mg/kg administered as single dose via gastric gavage measured after 3 hrs by autoradiographic analysis; assay type: ADME, organism-based; design: dose 20 mg/kg, dosed compound name [14C]Sunitinib; settings: in vivo, po
[2] = Drug concentration in female albino rat salivary gland assessed as radioactivity per gram of tissue at 20 mg/kg administered as single dose via gastric gavage measured after 24 hrs by autoradiographic analysis; assay type: ADME, organism-based; design: dose 20 mg/kg, dosed compound name [14C]Sunitinib; settings: in vivo, po
Procedure, shortened: (§1)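 Sprague Dawley albino rats, ca 7-8 weeks old, dosed once by gastric gavage with [14C]sunitinib L-malate (15 mg freebase/kg, 100 µCi/kg). One male and one female killed by CO2 at 3, 6, 24, 72 and 168 h. Carcasses frozen in solid CO2/hexane, embedded and cut into 30 µm sagittal sections, then freeze-dried. Radioactivity quantified by whole-body autoradiography against standards by regression, background subtracted.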

[3] = Drug concentration in male Lister Hooded pigmented rat testis assessed as radioactivity per gram of tissue at 20 mg/kg administered as single dose via gastric gavage measured after 24 hrs by autoradiographic analysis; assay type: ADME, organism-based; design: dose 20 mg/kg, dosed compound name [14C]Sunitinib; settings: in vivo, po
[4] = Drug concentration in female albino rat bladder assessed as radioactivity per gram of tissue at 20 mg/kg administered as single dose via gastric gavage measured after 72 hrs by autoradiographic analysis; assay type: ADME, organism-based, Urinary bladder; design: dose 20 mg/kg, dosed compound name [14C]Sunitinib; settings: in vivo, po
Procedure, shortened: (§2)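 Sprague Dawley (albino) rats, ca 7-8 weeks old, received a single gastric-gavage dose of [14C]sunitinib L-malate at 20 mg/kg (15 mg freebase/kg, 100 µCi/kg). One animal per sex killed by CO2 at 3, 6, 24, 72 and 168 h, then frozen in CO2/hexane. 30 µm sagittal sections were cut and freeze-dried. Radioactivity per gram quantified by whole-body autoradiography using regression against standards. LOQ 0.04–0.06 µg freebase equiv/g.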

[5] = Drug concentration in female albino rat lymph node assessed as radioactivity per gram of tissue at 20 mg/kg administered as single dose via gastric gavage measured after 6 hrs by autoradiographic analysis; assay type: ADME, organism-based; design: dose 20 mg/kg, dosed compound name [14C]Sunitinib; settings: in vivo, po; procedure, shortened: as §1
[6] = Drug concentration in male Lister Hooded pigmented rat bladder assessed as radioactivity per gram of tissue at 20 mg/kg administered as single dose via gastric gavage measured after 168 hrs by autoradiographic analysis; assay type: ADME, organism-based, Urinary bladder; design: dose 20 mg/kg, dosed compound name [14C]Sunitinib; settings: in vivo, po
Homo sapiens [7] = experiment: Total drug recovery in human at 50 mg, po administered as single dose during 0 to 504 hrs by liquid scintillation counting; assay type: ADME, organism-based; design: dosed compound name [14C]Sunitinib; settings: in vivo
Large intestine = experiment: Drug concentration in male albino rat large intestine assessed as radioactivity per gram of tissue at 20 mg/kg administered as single dose via gastric gavage measured after 6 hrs by autoradiographic analysis; assay type: ADME, organism-based; design: dose 20 mg/kg, dosed compound name [14C]Sunitinib; settings: in vivo, po
Spleen [8] = experiment: Drug concentration in female albino rat spleen assessed as radioactivity per gram of tissue at 20 mg/kg administered as single dose via gastric gavage measured after 3 hrs by autoradiographic analysis; assay type: ADME, organism-based; design: dose 20 mg/kg, dosed compound name [14C]Sunitinib; settings: in vivo, po
Ovary = experiment: Drug concentration in female albino rat ovary assessed as radioactivity per gram of tissue at 20 mg/kg administered as single dose via gastric gavage measured after 3 hrs by autoradiographic analysis; assay type: ADME, organism-based, Female gonad; design: dose 20 mg/kg, dosed compound name [14C]Sunitinib; settings: in vivo, po
Procedure, shortened: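 Sprague Dawley (albino) and Lister Hooded (pigmented) rats, ca 7-8 weeks old, 179-310 g, acclimated 7 days. Single gavage dose of [14C]sunitinib L-malate (15 mg freebase/kg, 100 µCi/kg). One male and one female killed by CO2 per time point: albino at 3, 6, 24, 72, 168 h; pigmented at 24, 72, 168, 336 h. Carcasses frozen in solid CO2/hexane, 30 µm sagittal sections freeze-dried. Tissue radioactivity read by quantitative whole-body autoradiography against regression of standards, mean background subtracted.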

[9] = Drug concentration in female Lister Hooded pigmented rat bone marrow assessed as radioactivity per gram of tissue at 20 mg/kg administered as single dose via gastric gavage measured after 24 hrs by autoradiographic analysis; assay type: ADME, organism-based; design: dose 20 mg/kg, dosed compound name [14C]Sunitinib; settings: in vivo, po
Procedure, shortened: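 Lister Hooded (pigmented) rats, ca 7-8 weeks old, acclimated 7 days, given [14C]sunitinib L-malate by gastric gavage at 20 mg/kg (15 mg freebase/kg, 100 µCi/kg). One male and one female killed by CO2 at 24, 72, 168 and 336 h. Carcasses frozen in solid CO2/hexane and embedded in frozen cellulose. 30 µm sagittal cryosections were freeze-dried. Tissue radioactivity measured by quantitative whole-body autoradiography against calibration standards, with background subtracted.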

[10] = Drug concentration in male Lister Hooded pigmented rat preputial gland assessed as radioactivity per gram of tissue at 20 mg/kg administered as single dose via gastric gavage measured after 72 hrs by autoradiographic analysis; assay type: ADME, organism-based; design: dose 20 mg/kg, dosed compound name [14C]Sunitinib; settings: in vivo, po
Homo sapiens [11] = experiment: Cmax as total radioactivity in human plasma at 50 mg, po administered as single dose measured up to 24 hrs by LC/MS/MS analysis; assay type: ADME, organism-based; design: dose 50 mg, dosed compound name [14C]Sunitinib, route oral; settings: in vivo
Procedure, shortened: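 Open-label phase I study in 8 subjects given one 50 mg oral dose of [14C]sunitinib (100 µCi). Plasma total radioactivity was counted by scintillation on triplicate 0.25 mL aliquots. Sunitinib was quantified by LC-MS-MS. Noncompartmental analysis: Cmax read directly, terminal t½ = ln(2)/slope of the log-concentration regression, AUC by linear trapezoidal rule to the last detectable concentration.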

Rattus norvegicus = experiment: Tmax as total radioactivity in male Sprague-Dawley rat plasma at 15 mg/kg, po administered as single dose by LC/MS/MS analysis; assay type: ADME, organism-based; design: dose 15 mg/kg, dosed compound name [14C]Sunitinib, route oral; settings: in vivo
Stomach = experiment: Drug concentration in female albino rat stomach assessed as radioactivity per gram of tissue at 20 mg/kg administered as single dose via gastric gavage measured after 72 hrs by autoradiographic analysis; assay type: ADME, organism-based; design: dose 20 mg/kg, dosed compound name [14C]Sunitinib; settings: in vivo, po
Kidney = experiment: Drug concentration in female albino rat kidney assessed as radioactivity per gram of tissue at 20 mg/kg administered as single dose via gastric gavage measured after 168 hrs by autoradiographic analysis; assay type: ADME, organism-based; design: dose 20 mg/kg, dosed compound name [14C]Sunitinib; settings: in vivo, po; procedure, shortened: as §1
Heart = experiment: Drug concentration in male albino rat heart assessed as radioactivity per gram of tissue at 20 mg/kg administered as single dose via gastric gavage measured after 6 hrs by autoradiographic analysis; assay type: ADME, organism-based; design: dose 20 mg/kg, dosed compound name [14C]Sunitinib; settings: in vivo, po
[12] = Drug concentration in male Lister Hooded pigmented rat skeletal muscle assessed as radioactivity per gram of tissue at 20 mg/kg administered as single dose via gastric gavage measured after 24 hrs by autoradiographic analysis; assay type: ADME, organism-based; design: dose 20 mg/kg, dosed compound name [14C]Sunitinib; settings: in vivo, po
Blood [13] = experiment: Drug concentration in male Lister Hooded pigmented rat blood assessed as radioactivity per gram of tissue at 20 mg/kg administered as single dose via gastric gavage measured after 168 hrs by autoradiographic analysis; assay type: ADME, organism-based; design: dose 20 mg/kg, dosed compound name [14C]Sunitinib; settings: in vivo, po
Blood [14] = experiment: Drug concentration in male Lister Hooded pigmented rat blood assessed as radioactivity per gram of tissue at 20 mg/kg administered as single dose via gastric gavage measured after 24 hrs by autoradiographic analysis; assay type: ADME, organism-based; design: dose 20 mg/kg, dosed compound name [14C]Sunitinib; settings: in vivo, po
Zone of skin = experiment: Drug concentration in female albino rat abdomen skin assessed as radioactivity per gram of tissue at 20 mg/kg administered as single dose via gastric gavage measured after 24 hrs by autoradiographic analysis; assay type: ADME, organism-based; design: dose 20 mg/kg, dosed compound name [14C]Sunitinib; settings: in vivo, po; procedure, shortened: as §2
Adrenal = experiment: Drug concentration in female albino rat adrenal assessed as radioactivity per gram of tissue at 20 mg/kg administered as single dose via gastric gavage measured after 3 hrs by autoradiographic analysis; assay type: ADME, organism-based; design: dose 20 mg/kg, dosed compound name [14C]Sunitinib; settings: in vivo, po; procedure, shortened: as §2
Brain = experiment: Drug concentration in male Lister Hooded pigmented rat brain assessed as radioactivity per gram of tissue at 20 mg/kg administered as single dose via gastric gavage measured after 168 hrs by autoradiographic analysis; assay type: ADME, organism-based; design: dose 20 mg/kg, dosed compound name [14C]Sunitinib; settings: in vivo, po
[15] = Drug concentration in female albino rat preputial gland assessed as radioactivity per gram of tissue at 20 mg/kg administered as single dose via gastric gavage measured after 72 hrs by autoradiographic analysis; assay type: ADME, organism-based; design: dose 20 mg/kg, dosed compound name [14C]Sunitinib; settings: in vivo, po; procedure, shortened: as §1

- Radiolabel recovery (Spleen [1]): 27.96 ugequiv
- Radiolabel recovery (Liver): 15.71 ugequiv
- Radiolabel recovery [2]: 2.65 ugequiv
- Radiolabel recovery [3]: 2.27 ugequiv
- Radiolabel recovery [4]: 0.14 ugequiv
- Radiolabel recovery [5]: 14.48 ugequiv
- Radiolabel recovery [6]: 0.06 ugequiv
- Radiolabel recovery (Homo sapiens [7]): 77%
- Radiolabel recovery (Large intestine): 5.38 ugequiv
- Radiolabel recovery (Spleen [8]): 30.72 ugequiv
- Radiolabel recovery (Ovary): 10.92 ugequiv
- Radiolabel recovery [9]: 0.74 ugequiv
- Radiolabel recovery [10]: 7.84 ugequiv
- Cmax (Homo sapiens [11]): 67.4 ngequiv/ml
- Tmax (Rattus norvegicus): 5 h
- Radiolabel recovery (Stomach): 0.15 ugequiv
- Radiolabel recovery (Kidney): 0.09 ugequiv
- Radiolabel recovery (Heart): 4.61 ugequiv
- Radiolabel recovery [12]: 0.3 ugequiv
- Radiolabel recovery (Blood [13]): 0.06 ugequiv
- Radiolabel recovery (Blood [14]): 0.16 ugequiv
- Radiolabel recovery (Zone of skin): 4.16 ugequiv
- Radiolabel recovery (Adrenal): 29.98 ugequiv
- Radiolabel recovery (Brain): 0.06 ugequiv
- Radiolabel recovery [15]: 0.24 ugequiv
SMILES: CCN(CC)CCNC(=O)c1c(C)[nH]c(/[14CH]=C2\C(=O)Nc3ccc(F)cc32)c1C.O=C(O)C[C@H](O)C(=O)O
